Measurements from ChEMBL document CHEMBL4043205, “Picomolar inhibition of β-galactosidase (bovine liver) attributed to loop closure” (Bioorg Med Chem, 2017).
Calls of active or inactive are those of the source. No cut-off for these calls is given here.

Tests used:
[1] = Inhibition of Aspergillus oryzae beta-galactosidase using 2-chloro-4-nitrophenyl b-dgalactopyranoside substrate
[2] = tested on: Aspergillus oryzae; test: Inhibition of Aspergillus oryzae beta-galactosidase using 2-chloro-4-nitrophenyl b-dgalactopyranoside substrate by Eddie-Hofstee plot
[3] = biological target: T1, Beta-galactosidase (Bos taurus, UniProt Q58D55); test: Inhibition of bovine liver beta-galactosidase using 4-nitrophenyl-beta-D-galactopyranoside substrate measured over 240 mins at 10 mins intervals by UV/Vis spectroscopy
T1 sequence (Q58D55 whole entry): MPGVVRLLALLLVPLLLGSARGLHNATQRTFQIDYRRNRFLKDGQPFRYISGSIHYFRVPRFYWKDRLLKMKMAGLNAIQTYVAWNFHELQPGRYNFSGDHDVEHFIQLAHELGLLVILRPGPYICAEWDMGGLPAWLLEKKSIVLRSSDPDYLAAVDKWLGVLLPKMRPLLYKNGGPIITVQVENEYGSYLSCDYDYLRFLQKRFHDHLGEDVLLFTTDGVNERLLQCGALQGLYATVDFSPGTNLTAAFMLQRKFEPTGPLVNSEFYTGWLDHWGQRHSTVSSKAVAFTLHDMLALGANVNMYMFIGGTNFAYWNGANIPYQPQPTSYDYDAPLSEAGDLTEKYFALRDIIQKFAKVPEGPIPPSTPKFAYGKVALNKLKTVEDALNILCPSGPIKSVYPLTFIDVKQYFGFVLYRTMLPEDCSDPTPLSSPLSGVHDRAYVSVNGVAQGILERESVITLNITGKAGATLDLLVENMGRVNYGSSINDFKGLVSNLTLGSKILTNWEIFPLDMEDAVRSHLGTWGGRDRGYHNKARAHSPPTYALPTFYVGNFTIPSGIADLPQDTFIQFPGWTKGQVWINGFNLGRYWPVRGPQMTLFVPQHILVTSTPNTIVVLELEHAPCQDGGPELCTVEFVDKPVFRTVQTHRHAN
Outline: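 Bovine liver enzyme in 5 mM HEPES pH 7.50; 4-nitrophenyl-β-D-galactopyranoside mixed with 11 inhibitor dilutions (stocks 0.005–200 μM), equilibrated 30 °C 30 min, then enzyme added. Absorbance at 405 nm followed 240 min; final reads converted to percent inhibition against buffer control, plotted versus log inhibitor concentration; duplicates.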

[4] = Inhibition of Aspergillus oryzae beta-galactosidase using 2-chloro-4-nitrophenyl b-dgalactopyranoside substrate relative to control
[5] = biological target: T2, Beta-galactosidase (Bos taurus) (UniProt Q58D55); test: Competitive inhibition of bovine liver beta-galactosidase using 4-nitrophenyl-beta-D-galactopyranoside substrate measured over 240 mins at 10 mins intervals by UV/Vis spectroscopy based Eddie-Hofstee plot
T2 sequence (whole entry): T1 sequence (Q58D55 whole entry)

[6] = tested on: Aspergillus oryzae; test: Inhibition of Aspergillus oryzae beta-galactosidase using 2-chloro-4-nitrophenyl b-dgalactopyranoside substrate by Lineweaver-Burk plot
[7] = biological target: T2, Beta-galactosidase (Bos taurus); test: Competitive inhibition of bovine liver beta-galactosidase using 4-nitrophenyl-beta-D-galactopyranoside substrate measured over 240 mins at 10 mins intervals by UV/Vis spectroscopy based Lineweaver-Burk plot
[8] = biological target: T1, Beta-galactosidase; test: Inhibition of bovine liver beta-galactosidase pre-incubated for 30 mins with 4-nitrophenyl-beta-D-galactopyranoside substrate before enzyme addition measured over 45 mins at 27 secs intervals by UV/Vis based spectroscopy
Outline: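 Bovine liver enzyme (stock aliquot thawed, diluted in 5 mM HEPES, kept on ice). Varied 4-nitrophenyl-β-D-galactopyranoside with fixed inhibitor, pH 7.50 HEPES, equilibrated 30 °C 30 min before enzyme; 405 nm read for 45 min. Initial rates via ε 13,300 M−1 cm−1, fitted Michaelis-Menten at ≥2 inhibitor levels; competitive Ki from K′m = Km(1+[I]/Ki); duplicates, Lineweaver-Burk check.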

Structure (SMILES) | Ki [1] | inhibition activity (qualitative) [2] | IC50 [3] | IC50 [4] | competitive inhibition (qualitative call) [5] | inhibition activity [6] | Inhibition mode (qualitative, Lineweaver-Burk) [7] | Ki [8]
OC[C@H]1N/C(=N\C2CCCCC2)[C@H](O)[C@@H](O)[C@H]1O | 602 nM | Active | > 1000 nM | 4870 nM | Active | Active | Active | 2.34 nM
Cc1ccc(C/N=C2\N[C@H](CO)[C@H](O)[C@H](O)[C@H]2O)cc1 | 8 nM | Active | 57.6 nM | 36 nM | Active | Active | Active | 0.07 nM
CCCCCCC/N=C1\N[C@H](CO)[C@H](O)[C@H](O)[C@H]1O | 10.8 nM | Active | 24.1 nM | 107 nM | Active | Active | Active | 0.11 nM
CCC/N=C1\N[C@H](CO)[C@H](O)[C@H](O)[C@H]1O | 149 nM | Active | 1030 nM | 226 nM | Active | Active | Active | 0.32 nM
OC[C@H]1N/C(=N\CC2CCCCC2)[C@H](O)[C@@H](O)[C@H]1O | 11.3 nM | Active | 11.6 nM | 22 nM | Active | Active | Active | 0.08 nM
CO[C@@H]1[C@H](O)[C@@H](O)C(NCc2ccc(C)cc2)=N[C@@H]1CO | 1400 nM | Active | 9200 nM | 40700 nM | Active | Active | Active | 840 nM
OC[C@H]1N/C(=N\Cc2ccc(C(F)(F)F)cc2)[C@H](O)[C@@H](O)[C@H]1O | 15.7 nM | Active | 15.2 nM | 122 nM | Active | Active | Active | 0.16 nM
O=C1N[C@H](CO)[C@H](O)[C@H](O)[C@H]1O | 615 nM | Active | 8700 nM | > 50000 nM | Active | Active | Active | 2700 nM
OC[C@H]1N/C(=N\Cc2ccccc2F)[C@H](O)[C@@H](O)[C@H]1O | 16.1 nM | Active | 43.1 nM | 117 nM | Active | Active | Active | 0.23 nM
CCCCCCCCCCCNC1=N[C@H](CO)[C@H](O)[C@H](O)[C@H]1O | 48.4 nM | Active | 42.7 nM | 33.5 nM | Active | Active | Active | 0.24 nM
CCCCC(CC)CNC1=N[C@H](CO)[C@H](O)[C@H](O)[C@H]1O (stereo partly specified) | 7.8 nM | Active | 21.6 nM | 36 nM | Active | Active | Active | 0.18 nM
OC[C@H]1N/C(=N\Cc2cccc(F)c2)[C@H](O)[C@@H](O)[C@H]1O | 20.3 nM | Active | 9.4 nM | 115 nM | Active | Active | Active | 0.13 nM
OC[C@H]1N/C(=N\C2CC2)[C@H](O)[C@@H](O)[C@H]1O | 31.9 nM | Active | > 1000 nM | 369 nM | Active | Active | Active | 0.32 nM
CC(C)(C)c1ccc(C/N=C2\N[C@H](CO)[C@H](O)[C@H](O)[C@H]2O)cc1 | 20.6 nM | Active | 412 nM | 122 nM | Active | Active | Active | 0.11 nM
COc1ccc(C/N=C2\N[C@H](CO)[C@H](O)[C@H](O)[C@H]2O)cc1 | 17.1 nM | Active | 26.2 nM | 150 nM | Active | Active | Active | 0.12 nM
OC[C@H]1N/C(=N\Cc2ccc(F)cc2)[C@H](O)[C@@H](O)[C@H]1O | 10.1 nM | Active | 9.1 nM | 331 nM | Active | Active | Active | 0.19 nM
Cc1ccccc1C/N=C1\N[C@H](CO)[C@H](O)[C@H](O)[C@H]1O | 23.6 nM | Active | 118 nM | 623 nM | Active | Active | Active | 0.2 nM
Cc1cccc(C/N=C2\N[C@H](CO)[C@H](O)[C@H](O)[C@H]2O)c1 | 29.4 nM | Active | 16.2 nM | 131 nM | Active | Active | Active | 0.11 nM
OC[C@H]1N/C(=N\CC2CC2)[C@H](O)[C@@H](O)[C@H]1O | 9.5 nM | Active | > 1400 nM | 36 nM | Active | Active | Active | 0.39 nM
Cc1ccc(CNC2=N[C@H](CO)[C@H](O)[C@H](O)C2)cc1 | 2400 nM | Active | 850 nM | 33300 nM | Active | Active | Active | 0.6 nM
OC[C@H]1N/C(=N\CC2CCCCCC2)[C@H](O)[C@@H](O)[C@H]1O | 6.3 nM | Active | 45.4 nM | 36 nM | Active | Active | Active | 0.16 nM
OC[C@H]1N/C(=N\CCCc2ccccc2)[C@H](O)[C@@H](O)[C@H]1O | 8.6 nM | Active | 41.3 nM | 36 nM | Active | Active | Active | 0.06 nM
